Source: ChEMBL document CHEMBL1124949, “4-(1,2,5,6-Tetrahydro-1-alkyl-3-pyridinyl)-2-thiazolamines: a novel class of compounds with central dopamine agonist properties” (J Med Chem, 1990)
Active and inactive are the calls of the source. The rule behind the calls is not given here.

Assays:
Rattus norvegicus [1] = experiment: Reversal of reserpine-induced depression in rat after subcutaneous administration; assay type: functional
Summary of the method: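 Rats were pretreated with reserpine 5 mg/kg 24 h before testing, then given drug sc. Locomotor activity was recorded for 30 min starting immediately after dosing.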

Rattus norvegicus [2] = experiment: Inhibition of locomotor activity was determined after oral administration in rat; assay type: functional
Summary of the method: (§1)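 Spontaneous exploratory locomotor activity was scored, with motor coordination (ataxia) checked in the same test. ED50 came from four to six doses, with 5–12 animals per dose.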

D(2) dopamine receptor [3] = target: T1, D(2) dopamine receptor (Rattus norvegicus, UniProt P61169); experiment: Inhibition of [3H]haloperidol binding for Dopamine receptor D2 in rat striatal membranes. (2% inhibition at 10 e-6 M); assay type: cell membranes, Membrane
T1 sequence (P61169 whole entry): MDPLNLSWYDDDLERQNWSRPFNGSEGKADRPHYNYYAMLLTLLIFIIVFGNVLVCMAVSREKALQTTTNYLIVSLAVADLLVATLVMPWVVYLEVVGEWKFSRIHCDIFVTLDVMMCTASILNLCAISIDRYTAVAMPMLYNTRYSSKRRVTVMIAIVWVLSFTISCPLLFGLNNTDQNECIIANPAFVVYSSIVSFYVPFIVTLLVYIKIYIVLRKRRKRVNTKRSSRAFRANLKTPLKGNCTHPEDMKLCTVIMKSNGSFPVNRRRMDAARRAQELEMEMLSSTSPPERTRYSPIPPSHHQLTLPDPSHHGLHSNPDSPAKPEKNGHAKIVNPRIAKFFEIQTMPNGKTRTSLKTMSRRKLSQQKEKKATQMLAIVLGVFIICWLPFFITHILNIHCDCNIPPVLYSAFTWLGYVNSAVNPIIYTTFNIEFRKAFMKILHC

Mus musculus = experiment: Inhibition of locomotor activity was determined after intraperitoneal administration in mouse; assay type: functional; settings: ip; summary of the method: as §1
D(2) dopamine receptor [4] = target: T1, D(2) dopamine receptor; experiment: Inhibition of [3H]haloperidol binding for Dopamine receptor D2 in rat striatal membranes. (25% inhibition at 10 e-6 M); assay type: cell membranes, Membrane
D(2) dopamine receptor [5] = target: T1, D(2) dopamine receptor; experiment: Inhibition of [3H]N-propylnorapomorphine binding to Dopamine receptor D2 of rat striatal membranes; assay type: cell membranes, Membrane
Rattus norvegicus [6] = experiment: Percent inhibition of dopamine neuronal firing in substantia nigra of anesthetized rats after (ip) administration at 2.5 mg/kg; assay type: functional
Rattus norvegicus [7] = experiment: Reversal of 6-hydroxydopamine induced depression in lesioned rats after dosing for a period of 30 minutes; assay type: functional; settings: 0.5 h
Summary of the method: (§2)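 Rats received 6-OHDA 200 μg icv plus pargyline 50 mg/kg ip and desmethylimipramine 25 mg/kg ip at least 1 month earlier, giving about 90% brain DA depletion. Drug was given sc and locomotion recorded for 30 min from dosing. ED200 is the dose doubling activity versus unlesioned controls, estimated from three or four doses with six animals per dose.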

Rattus norvegicus [8] = experiment: Decrease of DOPA formation effected by 30 mg/kg administered intraperitoneally in the striatum of GBL-treated rats; assay type: functional; settings: ip, route intraperitoneal
Summary of the method: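 Male Long-Evans rats dosed ip 1 h before sacrifice. GBL 750 mg/kg ip given 30 min and NSD 1015 100 mg/kg ip given 25 min before sacrifice. Striatal DOPA measured by HPLC with electrochemical detection. Decrease in DOPA formation at 30 mg/kg ip, n = 4 or 5.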

Rattus norvegicus [9] = experiment: Percent of animals showing stereotyped behavior in rats at 3 mg/kg; assay type: functional
Rattus norvegicus [10] = experiment: Inhibition of locomotor activity was determined after oral administration at a dose of 1 mg/kg in rat; assay type: functional
D(1A) dopamine receptor = D(1A) dopamine receptor (Rattus norvegicus, UniProt P18901); experiment: Inhibition of binding of [3H]SCH-23390 to Dopamine receptor D1 was determined
Sequence of D(1A) dopamine receptor (P18901 whole entry): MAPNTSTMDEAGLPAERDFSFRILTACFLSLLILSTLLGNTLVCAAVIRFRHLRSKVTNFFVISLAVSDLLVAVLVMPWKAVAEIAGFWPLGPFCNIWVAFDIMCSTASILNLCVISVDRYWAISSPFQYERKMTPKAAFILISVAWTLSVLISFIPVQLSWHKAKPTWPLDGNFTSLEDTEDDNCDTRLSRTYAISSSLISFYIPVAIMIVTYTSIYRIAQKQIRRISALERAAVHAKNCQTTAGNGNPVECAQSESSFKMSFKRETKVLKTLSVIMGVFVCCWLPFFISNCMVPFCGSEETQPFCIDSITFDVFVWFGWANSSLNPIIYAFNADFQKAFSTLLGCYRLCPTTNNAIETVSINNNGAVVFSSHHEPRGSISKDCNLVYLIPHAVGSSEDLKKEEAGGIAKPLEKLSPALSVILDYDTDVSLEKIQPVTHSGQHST
Summary of the method: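 D1 binding was displaced from [3H]SCH23390. IC50 was fitted by nonlinear regression from four or five concentrations.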

D(2) dopamine receptor [11] = target: T1, D(2) dopamine receptor; experiment: Inhibition of [3H]haloperidol binding for Dopamine receptor D2 in rat striatal membranes.; assay type: cell membranes, Membrane
Rattus norvegicus [12] = experiment: Decrease of DOPA formation effected by 30 mg/kg administered intraperitoneally in the striatum of GBL-treated rats; settings: at 30 mg/kg
Rattus norvegicus [13] = experiment: Percent inhibition of dopamine neuronal firing in substantia nigra of anesthetized rats after (ip) administration at 2.5 mg/kg
Rattus norvegicus [14] = experiment: Percent of rats showing stereotyped behavior at the dose at 3 mg/kg dose level; assay type: functional
Rattus norvegicus [15] = experiment: Reversal of 6-hydroxydopamine induced depression in lesioned rats was determined after dosing for a period of 30 minutes; assay type: functional; settings: 0.5 h; summary of the method: as §2
Rattus norvegicus [16] = experiment: Inhibition of locomotor activity was determined after oral administration in rat(50% inhibition at 3 mg/kg); assay type: functional
D(2) dopamine receptor [17] = target: T1, D(2) dopamine receptor; experiment: Inhibition of [3H]haloperidol binding for Dopamine receptor D2 in rat striatal membranes. (41% inhibition at 10 e-6 M); assay type: cell membranes, Membrane
Rattus norvegicus [18] = experiment: Inhibition of locomotor activity was determined after (sc) administration in rat (40% inhibition was determined at 3 mg/kg); assay type: functional, organism-based; set-up: dose 3 mg/kg
D(2) dopamine receptor [19] = target: T1, D(2) dopamine receptor; experiment: Inhibition of [3H]haloperidol binding for Dopamine receptor D2 in rat striatal membranes. (15% inhibition at 10 e-6 M); assay type: cell membranes, Membrane
Rattus norvegicus [20] = experiment: Percent of animals showing stereotyped behavior in rats at the dose 0.3 mg/kg; assay type: functional
D(2) dopamine receptor [21] = target: T1, D(2) dopamine receptor; experiment: Inhibition of [3H]haloperidol binding for Dopamine receptor D2 in rat striatal membranes. (36%inhibition at 10 e-6 M); assay type: cell membranes, Membrane
[22] = Rattus norvegicus, sc, read-out: ED50

Structure (SMILES)	IC50 (D(2) dopamine receptor [5]) [µM]	IC50 (D(2) dopamine receptor [11]) [nM]	ED50 (Rattus norvegicus [1]; [22]) [mg/kg]	ED50 (Rattus norvegicus [2])	also measured
CCCN1CCCC(c2cccc(O)c2)C1 (racemic)	–	–	30	3 mg/kg	–
CCCN1CCC=C(c2cnc(N)s2)C1	–	–	–	–	IC50 (D(2) dopamine receptor [3]): > 1000 nM; ED50 (Mus musculus): 19.1 mg/kg
CCCN1CCC=C(c2csc(NC)n2)C1	> 10	–	–	–	IC50 (D(2) dopamine receptor [4]): > 1000 nM
C=CCN1CCC=C(c2csc(N)n2)C1	0.257	440	8.7	–	inhibition in vivo at 2.5 mg/kg (Rattus norvegicus [6]): 100%; ED200 (Rattus norvegicus [7]): 0.3 mg/kg; inhibition in vivo at 30 mg/kg (Rattus norvegicus [8]): 100%; Animals (Rattus norvegicus [9]): 100%; inhibition in vivo at 1 mg/kg (Rattus norvegicus [10]): 30%; IC50 (D(1A) dopamine receptor): > 50 µM; ED50 (Mus musculus): 2.8 mg/kg
CCCN1CCCC(c2cccc(O)c2)C1 (stereo unspecified) [listing 1 of 2 here]	–	–	–	–	ED50 (Rattus norvegicus [1]): 30 mg/kg
Cl.Cl.Nc1nc(C2=CCCN(CCc3ccccc3)C2)cs1	0.911	1080	5.8	33.6 mg/kg	–
CCCN1CCC=C(c2csc(C)n2)C1.Cl.Cl	–	–	–	–	IC50 (D(2) dopamine receptor [17]): > 1000 nM; ED50 (Mus musculus): > 30 mg/kg
CCCN1CCCC(c2cccc(O)c2)C1 (stereo unspecified) [listing 2 of 2 here]	–	–	–	–	ED50 (Rattus norvegicus [18]): inactive
CCCCN1CCC=C(c2csc(NC)n2)C1.Cl.Cl	–	–	–	16.7 mg/kg	IC50 (D(2) dopamine receptor [4]): > 1000 nM; ED50 (Mus musculus): 4.4 mg/kg
CCCN1CCCC(c2csc(N)n2)C1.Cl.Cl (stereo unspecified)	–	–	–	18.9 mg/kg	inhibition in vivo at 30 mg/kg (Rattus norvegicus [8]): 55%; IC50 (D(2) dopamine receptor [19]): > 1000 nM
CN1CCC=C(c2csc(N)n2)C1.Cl.Cl	–	1040	> 30	inactive	inhibition (Rattus norvegicus [12]): 100%; inhibition (Rattus norvegicus [13]): 100%
CN1CCc2cccc3c2[C@H]1Cc1ccc(O)c(O)c1-3 [APOMORPHINE]	–	–	0.1	–	Animals (Rattus norvegicus [20]): 100%

The next lines start with results.

IC50 (D(2) dopamine receptor [5]) [µM]	IC50 (D(2) dopamine receptor [11]) [nM]	Structure (SMILES)	ED50 (Rattus norvegicus [1]; [22]) [mg/kg]	ED50 (Rattus norvegicus [2])	also measured
6.4	1850	Br.Br.CCCCCN1CCC=C(c2csc(N)n2)C1	> 30	15.6 mg/kg	inhibition in vivo at 30 mg/kg (Rattus norvegicus [8]): 0%; ED50 (Mus musculus): 4.1 mg/kg
5.13	2170	CCCCCCCN1CCC=C(c2csc(N)n2)C1.Cl.Cl	> 30	> 30 mg/kg	–
0.411	945	CCN1CCC=C(c2csc(N)n2)C1	> 30	inactive	inhibition (Rattus norvegicus [12]): 92%; inhibition (Rattus norvegicus [13]): 96%
3.98	2120	CCCCN1CCC=C(c2csc(N)n2)C1.Cl.Cl	> 30	5.4 mg/kg	inhibition in vivo at 2.5 mg/kg (Rattus norvegicus [6]): 0%; inhibition in vivo at 30 mg/kg (Rattus norvegicus [8]): 0%
0.596	958	CCCN1CCC=C(c2csc(N)n2)C1	> 30	–	inhibition in vivo at 2.5 mg/kg (Rattus norvegicus [6]): 100%; Animals (Rattus norvegicus [14]): 100%; inhibition in vivo at 30 mg/kg (Rattus norvegicus [8]): 100%; IC50 (D(1A) dopamine receptor): > 50 µM; ED200 (Rattus norvegicus [15]): 0.4 mg/kg; ED50 at 3 mg/kg (Rattus norvegicus [16]): 3 mg/kg
5.33	–	CCCCCCN1CCC=C(c2csc(N)n2)C1.Cl.Cl	> 30	–	IC50 (D(2) dopamine receptor [21]): > 1000 nM
